Tests used:
[1] = molecular target: Muscarinic acetylcholine receptor; experiment: Binding activity against muscarinic acetylcholine receptor in rat brain using [3H]QNB as the radioligand; type: tissue-based
[2] = molecular target: T1, D(2) dopamine receptor (Rattus norvegicus, UniProt P61169); experiment: Binding activity against dopamine receptor D2 in rat brain, using [3H]spiperone as the radioligand; type: tissue-based
Procedure, shortened: (§1)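 Rat striatal membranes; [3H]spiperone 0.95–1.4 nM final, with 40 nM ketanserin in all tubes to mask 5HT-2 sites. Buffer 50 mM Tris-HCl pH 7.4 with 120 mM NaCl, 5 mM KCl, 2 mM CaCl2, 1 mM MgCl2; 37 °C.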

[3] = molecular target: T2, D(1A) dopamine receptor (Rattus norvegicus, UniProt P18901); experiment: Binding activity against Dopamine receptor D1 in rat brain, using [3H]SCH-23390 as the radioligand; type: tissue-based
T2 sequence (P18901 whole entry): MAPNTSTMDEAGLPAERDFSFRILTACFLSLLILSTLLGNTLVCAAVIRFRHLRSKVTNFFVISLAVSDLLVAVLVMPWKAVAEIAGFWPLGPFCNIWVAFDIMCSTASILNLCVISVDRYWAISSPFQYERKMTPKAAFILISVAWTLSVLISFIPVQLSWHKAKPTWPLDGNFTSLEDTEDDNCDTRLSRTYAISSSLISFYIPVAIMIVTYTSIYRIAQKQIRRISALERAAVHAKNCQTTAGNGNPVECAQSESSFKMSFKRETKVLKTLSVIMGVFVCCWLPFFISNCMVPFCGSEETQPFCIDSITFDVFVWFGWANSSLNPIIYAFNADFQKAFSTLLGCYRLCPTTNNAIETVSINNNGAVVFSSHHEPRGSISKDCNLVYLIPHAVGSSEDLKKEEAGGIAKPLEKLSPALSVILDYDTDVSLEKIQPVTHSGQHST

[4] = molecular target: T1, D(2) dopamine receptor; experiment: Binding activity against dopamine D2 receptor in rat brain, using [3H]spiperone as the radioligand
[5] = molecular target: T2, D(1A) dopamine receptor; experiment: Binding activity against dopamine D1 receptor in rat brain, using [3H]SCH-23390 as the radioligand; type: tissue-based
Procedure, shortened: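 Rat striatum homogenized in 50 mM Tris-HCl pH 7.4 with 5 mM MgSO4, washed and resuspended in 200 vol. Incubated with [3H]SCH 23390 0.45–0.76 nM final, 37 °C, 30 min; nonspecific binding with 1 μM SCH 23390.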

[6] = molecular target: Muscarinic acetylcholine receptor; experiment: Binding activity against muscarinic receptor in rat brain using [3H]QNB as the radioligand; type: tissue-based
[7] = molecular target: T1, D(2) dopamine receptor; experiment: Binding activity against Dopamine receptor D2 in rat brain, using [3H]spiperone as the radioligand; type: tissue-based; procedure, shortened: as §1

T1 sequence (P61169 whole entry): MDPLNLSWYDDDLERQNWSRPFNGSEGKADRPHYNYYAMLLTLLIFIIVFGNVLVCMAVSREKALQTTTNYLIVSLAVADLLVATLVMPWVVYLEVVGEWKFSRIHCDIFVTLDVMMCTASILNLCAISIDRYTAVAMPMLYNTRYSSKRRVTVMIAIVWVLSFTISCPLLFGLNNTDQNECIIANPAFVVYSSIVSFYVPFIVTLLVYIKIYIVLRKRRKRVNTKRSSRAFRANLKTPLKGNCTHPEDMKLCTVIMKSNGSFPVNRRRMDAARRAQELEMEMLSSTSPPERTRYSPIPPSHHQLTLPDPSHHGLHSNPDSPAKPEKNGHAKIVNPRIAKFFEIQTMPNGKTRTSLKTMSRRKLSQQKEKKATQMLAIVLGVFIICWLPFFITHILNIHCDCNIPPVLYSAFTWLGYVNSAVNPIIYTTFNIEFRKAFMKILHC

Row | SMILES | IC50 [1] [nM] | IC50 [2] [nM] | IC50 [3] [nM] | IC50 [4] [nM] | IC50 [5] [nM] | IC50 [6] [nM] | IC50 [7] [nM]
1 | C/C=C1/c2ccccc2C=C(N2CCN(C)CC2)c2ccccc21 | 2600 | 6970 | 305 |  |  |  | 
2 | CC1c2ccccc2C=C(N2CCN(C)CC2)c2ccccc21 (stereo unspecified) | 1020 | 2650 | 74 |  |  |  | 
3 | CN1CCN(C2=Nc3ccccc3Nc3ccccc32)CC1 |  |  |  | > 10000 | 895 |  | 
4 | CN1CCN(C2=Nc3ccccc3Nc3ccc(Cl)cc32)CC1 [ISOCLOZAPINE] |  |  |  |  | 63 | 55 | 218

Source: ChEMBL document CHEMBL1124346 (J Med Chem, 1989)
